The values that follow come from paper PMC4137986 (Chemical Research in Toxicology, 2014).

“Also recorded” adds a separate entry of the source. Read-outs that look alike come from different tables or passages of the source.

Series [1] addresses T1, P450 1A1 (Homo sapiens, UniProt P04798).
T1 sequence (P04798 1-512): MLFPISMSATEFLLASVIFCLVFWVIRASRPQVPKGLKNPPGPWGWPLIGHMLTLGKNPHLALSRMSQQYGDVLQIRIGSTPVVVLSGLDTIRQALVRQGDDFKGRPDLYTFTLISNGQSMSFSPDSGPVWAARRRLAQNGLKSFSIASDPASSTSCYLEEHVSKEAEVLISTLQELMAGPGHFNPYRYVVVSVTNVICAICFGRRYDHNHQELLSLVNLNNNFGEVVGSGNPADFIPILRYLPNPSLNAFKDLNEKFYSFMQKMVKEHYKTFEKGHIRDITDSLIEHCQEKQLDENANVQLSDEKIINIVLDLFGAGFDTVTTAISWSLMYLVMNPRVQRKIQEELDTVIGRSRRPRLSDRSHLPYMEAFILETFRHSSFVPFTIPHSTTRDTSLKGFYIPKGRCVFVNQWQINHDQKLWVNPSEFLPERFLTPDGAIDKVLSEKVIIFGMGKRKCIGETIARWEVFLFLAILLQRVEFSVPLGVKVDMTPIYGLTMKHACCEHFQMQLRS
Nature of the series: Time-dependent inhibition kinetics of P450 1A1. The class given is biochemical. The conditions noted are these: for kinact: read-out: limiting kinact; for time-dependent inhibition of P450 1A1 (type of inhibition): time-course curves. An outline of the steps:
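Human P450 1A1 microsomes (1.6 nM) were used with 5 μM resorufin ethyl ether in pH 7.6 phosphate buffer, with the NADPH-regenerating system added to start the reaction at 37 °C. Product was monitored continuously for 6 min at several inhibitor concentrations. Progress curves were fitted to second-order polynomials, and their derivatives gave activity over time. Semilog plots gave t1/2 (0.693/kinact), and KI and limiting kinact came from Kitz–Wilson plots (1/kinact vs 1/[I]).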

In series [2] the target is T1, P450 1A1. Description: NADPH-dependency assay. In kind it is biochemical. To be noted: for NADPH-dependency of the inhibition of P450 1A1: 5 min preincubation with vs without NADPH. The method in brief:
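Human P450 1A1 microsomes (1.6 nM final) were used in 0.1 M potassium phosphate pH 7.6 with MgCl2, with inhibitor in DMSO at 0.00625 or 0.1 μM. Preincubation was 5 min at 37 °C either with an NADPH-regenerating system, then started with 5 μM resorufin ethyl ether, or without NADPH, then started with regenerating system plus substrate. Resorufin time-course was read at ex 535/em 585 nm, 37 °C.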

The target of series [3] is T1, P450 1A1. Nature of the series: P450 1A1-dependent deethylation of resorufin ethyl ether. The class given is biochemical.
A further series deals with T2, P450 1A1 over P450 1A2 (Homo sapiens, UniProt P04798).
T2 sequence (P04798 1-512): T1 sequence (P04798 1-512)
The description is as above. To be noted: human, recombinant human CYP1A1 and CYP1A2 supersomes, pH 7.6. The class given is biochemical.

The target in a further series is T3, P450 1A2 (Homo sapiens, UniProt P05177).
T3 sequence (P05177 1-516): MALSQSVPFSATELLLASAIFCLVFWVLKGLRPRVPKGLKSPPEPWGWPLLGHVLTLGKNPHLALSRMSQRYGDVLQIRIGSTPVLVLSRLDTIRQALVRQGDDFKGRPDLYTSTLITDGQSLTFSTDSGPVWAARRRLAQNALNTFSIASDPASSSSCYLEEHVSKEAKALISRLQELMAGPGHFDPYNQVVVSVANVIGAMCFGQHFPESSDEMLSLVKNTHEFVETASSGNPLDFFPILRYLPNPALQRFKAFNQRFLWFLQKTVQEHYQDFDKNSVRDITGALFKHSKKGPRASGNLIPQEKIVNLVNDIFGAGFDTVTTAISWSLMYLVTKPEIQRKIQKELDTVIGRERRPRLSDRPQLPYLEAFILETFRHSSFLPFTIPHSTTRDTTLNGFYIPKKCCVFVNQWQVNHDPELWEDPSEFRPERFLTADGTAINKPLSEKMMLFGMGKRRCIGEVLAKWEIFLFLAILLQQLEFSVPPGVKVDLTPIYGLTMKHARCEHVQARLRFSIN
Nature of the series: P450 1A2-dependent demethylation of resorufin methyl ether. The class given is biochemical.

Series [4] deals with T1, P450 1A1. To be noted: read-out: Ki of well-known P450 1A1 inhibitors; cited from earlier work.
The next series has as its target T4, P450 2B1 (Rattus norvegicus, UniProt P00176).
T4 sequence (P00176 1-491): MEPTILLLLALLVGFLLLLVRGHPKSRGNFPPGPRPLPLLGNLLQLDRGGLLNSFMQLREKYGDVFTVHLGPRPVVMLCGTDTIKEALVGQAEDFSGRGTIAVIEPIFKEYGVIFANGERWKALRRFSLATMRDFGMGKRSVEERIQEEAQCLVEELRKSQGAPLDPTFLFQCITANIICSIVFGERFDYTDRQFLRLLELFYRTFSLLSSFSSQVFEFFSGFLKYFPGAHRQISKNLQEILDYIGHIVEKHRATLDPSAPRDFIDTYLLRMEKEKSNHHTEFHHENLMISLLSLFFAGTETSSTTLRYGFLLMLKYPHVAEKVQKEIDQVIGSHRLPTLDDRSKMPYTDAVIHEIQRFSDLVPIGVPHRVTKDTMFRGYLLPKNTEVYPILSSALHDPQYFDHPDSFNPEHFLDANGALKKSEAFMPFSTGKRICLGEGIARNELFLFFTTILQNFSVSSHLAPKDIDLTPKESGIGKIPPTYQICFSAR
Description: P450 2B1-dependent depentylation of resorufin pentyl ether. The class given is biochemical. The method in brief: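 Rat P450 2B1 microsomes (5 nM final) were used in 0.1 M potassium phosphate pH 7.6 with MgCl2, with 5 μM resorufin pentyl ether in DMSO. Reactions were started with an NADPH-regenerating system (NADP+, glucose 6-phosphate, G6PDH) and run at 37 °C. Resorufin formation was followed continuously at ex 535/em 585 nm.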

The target in another series is T5, P450 1A2 over P450 1A1 (Homo sapiens, UniProt P05177).
T5 sequence (P05177 1-516): T3 sequence (P05177 1-516)
Nature of the series: P450 1A2-dependent demethylation of resorufin methyl ether. In kind it is biochemical. The conditions noted are these: human, recombinant human CYP1A1 and CYP1A2 supersomes, pH 7.6.

Broadly, the kinact is the maximal first-order rate at which the target is inactivated. Take `C#Cc1ccc2oc(-c3ccccc3)cc(=O)c2c1` [6EF, 6-Ethynylflavone]: at P450 1A1 [1], the Ki came to 43 ± 8 nM; the kinact is 0.0055 s⁻¹; the “time-dependent inhibition of P450 1A1 (type of inhibition)” value (“time-dependent inhibition of P450 1A1” below) is “time- and concentration-dependently inhibit P450 1A1”. Further, on P450 1A1 [2], the “NADPH-dependency of the inhibition of P450 1A1” value is recorded as “exhibit NADPH-dependency”. Moreover, the “effect of 5 min preincubation with NADPH on P450 1A1 activity” value (“effect of 5 min preincubation with NADPH” for short) on P450 1A1 [2] (inhibitor 0.00625 μM) is “complete inhibition”. Also, the Ki on P450 1A1 [3] was found to be 35 nM. Further, the selectivity ratio at 6 min on P450 1A1 over P450 1A2 came out at 177. The compound further gave a Ki at P450 1A2 of 6200 nM.

As to `C#Cc1ccc(-c2cc(=O)c3ccccc3o2)cc1` [4′EF, 4′-Ethynylflavone], on P450 1A1 [1], the Ki worked out at 56 ± 14 nM; the kinact was 0.0055 s⁻¹; the “time-dependent inhibition of P450 1A1” value is “time- and concentration-dependently inhibit P450 1A1”. For the same compound, the “NADPH-dependency of the inhibition of P450 1A1” value at P450 1A1 [2] is on record as “exhibit NADPH-dependency”. In addition, the “effect of 5 min preincubation with NADPH” value at P450 1A1 [2] (inhibitor 0.00625 μM) was “complete inhibition”. Further, the selectivity ratio at 6 min at P450 1A1 over P450 1A2 stood at 85. The Ki at P450 1A2 was 3260 nM.

For the compound `O=c1cc(-c2ccccc2)oc2c1ccc1ccccc12` [αNF, α-naphthoflavone], the Ki at P450 1A1 [4] was ~40 nM.

Consider `C#Cc1ccc2c(=O)cc(-c3ccccc3)oc2c1` [7EF, 7-Ethynylflavone], for which, at P450 1A1 [1], the Ki amounted to 35 ± 12 nM; the kinact is 0.007 s⁻¹; the “time-dependent inhibition of P450 1A1” value is “time- and concentration-dependently inhibit P450 1A1”. Moreover, at P450 1A1 [2], the “NADPH-dependency of the inhibition of P450 1A1” value was “exhibit NADPH-dependency”. The “effect of 5 min preincubation with NADPH” value on P450 1A1 [2] (inhibitor 0.00625 μM) was “complete inhibition; also recorded: completely subvert the enzymatic activity”.

Take `C#Cc1cccc2oc(-c3ccccc3)cc(=O)c12` [5EF, 5-Ethynylflavone]: at P450 1A1 [1], the Ki came out at 510 ± 90 nM; the kinact is 0.0011 s⁻¹; the “time-dependent inhibition of P450 1A1” value is “time- and concentration-dependently inhibit P450 1A1”. The “NADPH-dependency of the inhibition of P450 1A1” value on P450 1A1 [2] was “exhibit NADPH-dependency”. The “effect of 5 min preincubation with NADPH” value on P450 1A1 [2] (inhibitor 0.1 μM) is given as “considerable inhibition”. The same compound came in with a Ki on P450 1A1 [3] of 1230 nM.

Take `C#Cc1ccc2cc(-c3ccccc3)c(=O)oc2c1` [7E3PC, 7-ethynyl-3-phenylcoumarin, reference compound]: the Ki on P450 1A1 [3] was 740 nM.

On to `C#Cc1ccccc1-c1cc(=O)c2ccccc2o1` [2′EF, 2′-Ethynylflavone], for which, at P450 1A1 [1], the “time-dependent inhibition of P450 1A1” value was “only a competitive inhibitor”. Besides, the Ki on P450 2B1 amounted to 15700 nM; at P450 1A1 [3] it was 1640 nM; on P450 1A2, 230 nM. Also, the “NADPH-dependency of the inhibition of P450 1A1” value on P450 1A1 [2] is recorded as “does not NADPH-dependently inhibit P450 1A1”. Also, at P450 1A1 [2] (inhibitor 0.1 μM), the “effect of 5 min preincubation with NADPH” value was “slight influence on enzymatic activity”. Also, on P450 1A2 over P450 1A1, the selectivity ratio at 6 min was found to be 7.2.

On to `C#Cc1cccc(-c2cc(=O)c3ccccc3o2)c1` [3′EF, 3′-Ethynylflavone], for which, at P450 1A1 [1], the Ki was found to be 53 ± 7 nM; the kinact was 0.00767 s⁻¹; the “time-dependent inhibition of P450 1A1” value was “time- and concentration-dependently inhibit P450 1A1”. For the same compound, the “NADPH-dependency of the inhibition of P450 1A1” value on P450 1A1 [2] is reported as “exhibit NADPH-dependency”. Also, the “effect of 5 min preincubation with NADPH” value at P450 1A1 [2] (inhibitor 0.00625 μM) was “complete inhibition; also recorded: completely subvert the enzymatic activity”.

On to `c1cc2ccc3cccc4ccc(c1)c2c34` [pyrene], for which, at P450 1A1 [4], the Ki was ~40 nM.
